Data: article PMC12137828 (Nature Communications, 2025)
Read-outs that look alike come from different tables or passages of the source.

Key:
[1] = target: T1, AtDHAD (Arabidopsis thaliana, UniProt Q9LIR4); test: MST assay, binding affinity
T1 sequence (Q9LIR4 35-608): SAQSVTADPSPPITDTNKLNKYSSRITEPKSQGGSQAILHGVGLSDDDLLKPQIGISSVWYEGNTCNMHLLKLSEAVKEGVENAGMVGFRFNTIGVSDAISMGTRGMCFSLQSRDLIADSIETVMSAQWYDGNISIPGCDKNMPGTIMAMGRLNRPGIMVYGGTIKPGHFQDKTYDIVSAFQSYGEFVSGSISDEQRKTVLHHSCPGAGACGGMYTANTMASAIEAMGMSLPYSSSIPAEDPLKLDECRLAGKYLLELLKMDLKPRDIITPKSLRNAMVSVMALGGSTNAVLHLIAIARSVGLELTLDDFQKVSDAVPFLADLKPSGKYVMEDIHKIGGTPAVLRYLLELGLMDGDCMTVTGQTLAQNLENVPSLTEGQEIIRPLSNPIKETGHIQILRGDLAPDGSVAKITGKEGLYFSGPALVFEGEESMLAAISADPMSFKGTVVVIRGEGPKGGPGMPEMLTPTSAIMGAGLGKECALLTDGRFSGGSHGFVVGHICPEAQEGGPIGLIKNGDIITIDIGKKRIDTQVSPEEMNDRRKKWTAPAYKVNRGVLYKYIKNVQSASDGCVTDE
Method in brief: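 AtDHAD was expressed in E. coli BL21(DE3) under IPTG induction, with FeCl3 and L-Ara added to stabilise the [2Fe-2S] cluster. It was purified by Ni-NTA anaerobically and lysine-labelled with RED-NHS dye. Ligand from 10−10 to 10−1 M was incubated with 50 nM labelled protein for 30 min at 4 °C in phosphate buffer (0.05% Tween 20, pH 7.4). Excitation was 100% or 40%, with medium MST power. Kd is given as mean ± SD.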

[2] = test system: cyanobacteria; details: by targeting DHAD ref 3; cited from earlier work
[3] = test system: 2-week-old A. thaliana plants; test: Postemergence treatment of A. thaliana; format: in vivo, Arabidopsis thaliana
Method in brief: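 Col-0 seeds were chilled at 4 °C for 3 days and grown in soil pots in a light incubator at 22 °C with an 8 h light/16 h dark cycle. Test compound was dissolved in DMSO and diluted with 0.5% aqueous Tween 80 to a final 200 μg/mL (DMSO below 5%), then applied by foliar spray. Fresh weight inhibition was read out.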

[4] = test system: glufosinate-resistant Arabidopsis thaliana; details: 250 µM ref 2; cited from earlier work

Kd ([1]; Kd) [µM]	Compound	growth of cyanobacteria [2]	Kd [1] [µM]	Fresh weight inhibition rate (%) ([3]; 200 μg/mL foliar spray, 20 days after treatment)	symptoms after postemergence treatment of two-week-old plants ([3]; foliar spray, 200 μg/mL)	herbicidal activity against glufosinate-resistant Arabidopsis thaliana [4]
5.39	CC(C)(O)C(O)C(=O)O (stereo not shown) [Substrate (dihydroxyisovalerate), 2,3-dihydroxy-3-methylbutanoic acid]					
507	O=C(O)C(O)C(=O)O [TA, tartronic acid]	inhibited the growth of cyanobacteria				
	aspterric acid [AA]		3.41	55.96	cessation of new leaf production and the onset of leaf wilting	exhibits herbicidal activity
